From ChEMBL document CHEMBL1133419, “Design, synthesis and biological evaluation of 3-amino-3-phenylpropionamide derivatives as novel mu opioid receptor ligands” (Bioorg Med Chem Lett, 2000)
pKi: −log10 of the molar value.

Legend:
[1] = target: Delta-type opioid receptor (Homo sapiens, UniProt P41143); assay: Inhibition of [3H]naltrindole binding to human Opioid receptor delta 1 in CHO cells; assay type: cell-based
Method in brief: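 Membranes from CHO cells expressing human delta opioid receptor (homogenized in 50 mM Tris HCl pH 7.4, 1 mM EGTA; stored frozen at 0.8 mg/mL) incubated with 0.5 nM [3H]naltrindole, 90 min at 37 °C. Nonspecific binding defined with unlabelled naltrindole. Filtration, scintillation counting; mean of at least three independent assays.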

[2] = target: Kappa-type opioid receptor (Homo sapiens, UniProt P41145); assay: biochemical; assay type: cell-based, HEK293
Kappa-type opioid receptor, sequence (P41145 whole entry): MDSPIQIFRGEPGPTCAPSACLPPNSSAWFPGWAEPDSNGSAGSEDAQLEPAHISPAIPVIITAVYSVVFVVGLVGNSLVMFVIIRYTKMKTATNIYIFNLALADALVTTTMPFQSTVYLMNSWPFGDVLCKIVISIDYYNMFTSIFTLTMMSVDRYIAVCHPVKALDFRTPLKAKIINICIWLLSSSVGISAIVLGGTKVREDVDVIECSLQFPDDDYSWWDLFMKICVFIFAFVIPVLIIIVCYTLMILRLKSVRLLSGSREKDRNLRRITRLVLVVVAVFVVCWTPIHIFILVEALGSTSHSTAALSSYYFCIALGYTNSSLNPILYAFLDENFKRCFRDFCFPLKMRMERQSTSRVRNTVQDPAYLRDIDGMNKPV

[3] = target: Mu-type opioid receptor (Rattus norvegicus, UniProt P33535); assay: Inhibition of [3H]DAMGO binding to rat Opioid receptor mu 1
Mu-type opioid receptor, sequence (P33535 whole entry): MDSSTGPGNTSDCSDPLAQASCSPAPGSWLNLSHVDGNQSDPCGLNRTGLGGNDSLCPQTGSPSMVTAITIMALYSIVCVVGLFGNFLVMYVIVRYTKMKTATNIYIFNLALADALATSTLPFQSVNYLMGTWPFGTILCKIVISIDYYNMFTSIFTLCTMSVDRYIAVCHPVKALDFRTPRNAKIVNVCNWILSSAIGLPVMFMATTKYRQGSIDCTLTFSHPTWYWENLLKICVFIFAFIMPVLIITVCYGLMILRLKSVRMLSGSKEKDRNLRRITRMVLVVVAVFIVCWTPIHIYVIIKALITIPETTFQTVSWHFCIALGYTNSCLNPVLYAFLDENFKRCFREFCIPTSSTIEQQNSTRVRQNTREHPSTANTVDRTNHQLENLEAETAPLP
Method in brief: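 Rat brain crude membranes (homogenized in 50 mM Tris HCl pH 7.4, kept on ice) incubated with 1.5 nM [3H]DAMGO for 90 min at 22 °C. Nonspecific binding defined with naltrexone. Terminated by rapid filtration, bound radioactivity counted by scintillation. Mean of at least three independent assays.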

Delta-type opioid receptor, sequence (P41143 whole entry): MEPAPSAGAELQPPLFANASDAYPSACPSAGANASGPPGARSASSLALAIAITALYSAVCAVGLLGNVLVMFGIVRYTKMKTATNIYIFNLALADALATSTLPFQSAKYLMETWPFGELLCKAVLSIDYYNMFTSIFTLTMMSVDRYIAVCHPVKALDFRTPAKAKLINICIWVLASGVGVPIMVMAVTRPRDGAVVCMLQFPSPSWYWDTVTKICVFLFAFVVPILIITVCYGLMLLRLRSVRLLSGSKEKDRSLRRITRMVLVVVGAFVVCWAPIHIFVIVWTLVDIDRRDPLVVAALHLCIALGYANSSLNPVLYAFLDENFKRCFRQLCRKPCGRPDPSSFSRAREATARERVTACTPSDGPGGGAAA

Row | SMILES | pKi [1] | pKi [2] | pKi [3]
1 | CNC(c1ccccc1)C(C)(C)C(=O)NCC1CCCCC1 (stereo not drawn) | < 5.00 | 8.92 | 7.07
2 | CN(CC1CC1)C(c1cccc(O)c1)C(C)(C)C(=O)NCCc1ccccc1 (stereo not drawn) | 6.15 | 8.54 | 7.55
3 | CNC(c1ccccc1)C(C)(C)C(=O)NCc1ccccc1 (stereo not drawn) | < 5.00 | 6.33 | 7.02
4 | CNC(c1cccc(O)c1)C(C)(C)C(=O)NCC1CCCCC1 (stereo not drawn) | 6.06 | 8.24 | 8.36
5 | CNC(c1ccccc1)C(C)(C)C(=O)NCCc1ccccc1 (stereo not drawn) | < 5.00 | 7.31 | 7.89
6 | CCCCN(C)C(c1cccc(O)c1)C(C)(C)C(=O)NCCc1ccccc1 (stereo not drawn) | < 5.00 | 7.12 | 7.59
7 | CNC(c1cccc(O)c1)C(C)(C)C(=O)NCCCc1ccccc1 (stereo not drawn) | < 5.00 | 8.44 | 7.92
8 | CNC(c1cccc(O)c1)C(C)(C)C(=O)NCCc1ccccc1 (stereo not drawn) | 6.75 | 8.20 | 8.85
9 | CNC(c1cccc(O)c1)C(C)(C)C(=O)NCc1ccccc1 (stereo not drawn) | < 5.00 | 8.30 | 8.06
10 | CNC(c1cccc(O)c1)C(C)(C)C(=O)NCC1CC1 (stereo not drawn) | 6.11 | 7.12 | 6.44
11 | CNC(c1cccc(O)c1)C(C)(C)C(=O)NCc1cccc2ccccc12 (stereo not drawn) | 6.79 | 8.89 | 8.85
